Screening results from PubChem.
UPR XBP1 act = activators of adaptive arm of unfolded protein response (XBP1); AID 463104; CHO-XBP1 luciferase reporter, IRE1-XBP1 UPR activation, luminescence; percent of tunicamycin response, DMSO as zero; activation, % at 20 µM; 330,000 compounds, 0.33% hits;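 active = versus positive control, 20 µM dose yields 30% or more activation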
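Assay system: IRE1-XBP1 luciferase reporter CHO line. Input: 1000 cells/well. Buffer or medium: F12 with 10% serum. Doses: 20 µM, 1% DMSO. Times: overnight seeding at 37 °C, 6 h compound treatment at 37 °C. Technique: Steady-Glo luciferase glow luminescence, 10 min after reagent addition.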
TMEM16A act = activators or potentiators of mouse TMEM16A chloride channel; 340,000 compounds, 0.3% hits; AID 623877; HEK293 TMEM16A/YFP-H148Q/I152L, iodide quench fluorescence; active compounds read low; Q8BHY3; B-score at 10 µM;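 active = fluorescence-ratio B-score plate-corrected deviation score at least 3 library SD below zero, with starting fluorescence score within 5 deviations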;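 note: channel opened by trigger with iodide after compound preincubation; score built on the fluorescence ratio of max minus min over baseline; more negative score means more quench and so TMEM16A activation or potentiation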
Target sequence (Q8BHY3 whole entry, looked up): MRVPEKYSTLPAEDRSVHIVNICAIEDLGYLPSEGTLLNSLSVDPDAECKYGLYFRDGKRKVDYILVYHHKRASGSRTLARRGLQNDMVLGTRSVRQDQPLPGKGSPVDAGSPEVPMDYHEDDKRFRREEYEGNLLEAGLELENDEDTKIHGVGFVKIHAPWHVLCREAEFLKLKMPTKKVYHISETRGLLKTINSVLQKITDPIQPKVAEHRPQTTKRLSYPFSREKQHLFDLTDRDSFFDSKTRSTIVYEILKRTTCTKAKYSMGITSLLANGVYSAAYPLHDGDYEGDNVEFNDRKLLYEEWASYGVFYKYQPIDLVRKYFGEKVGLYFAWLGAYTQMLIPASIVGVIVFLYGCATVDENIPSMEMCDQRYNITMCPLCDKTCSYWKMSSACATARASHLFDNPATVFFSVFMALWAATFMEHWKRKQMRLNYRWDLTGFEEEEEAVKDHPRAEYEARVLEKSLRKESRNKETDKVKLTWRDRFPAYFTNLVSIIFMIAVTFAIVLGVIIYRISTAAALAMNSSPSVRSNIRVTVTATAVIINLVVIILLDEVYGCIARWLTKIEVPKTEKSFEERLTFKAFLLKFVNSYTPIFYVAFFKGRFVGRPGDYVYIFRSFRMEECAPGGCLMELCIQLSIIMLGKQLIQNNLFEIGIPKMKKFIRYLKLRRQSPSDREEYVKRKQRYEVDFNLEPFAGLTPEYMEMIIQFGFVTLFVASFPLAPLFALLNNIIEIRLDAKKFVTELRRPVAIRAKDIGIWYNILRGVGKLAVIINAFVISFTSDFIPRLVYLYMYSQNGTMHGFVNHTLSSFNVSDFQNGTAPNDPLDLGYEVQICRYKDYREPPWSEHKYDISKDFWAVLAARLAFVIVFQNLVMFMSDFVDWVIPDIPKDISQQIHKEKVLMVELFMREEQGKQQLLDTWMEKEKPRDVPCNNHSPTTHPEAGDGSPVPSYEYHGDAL
CHOP UPR activ = apoptotic UPR (CHOP) activation | 330,000 compounds, 0.34% hits | activation, % at 10 µM | AID 449763 | CHO-CHOP luciferase reporter, luminescence; percent of tunicamycin response over DMSO baseline;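 active = at 10 µM dose, activation of 40% or more, normalized to positive control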
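System: CHO CHOP reporter cells. Amount: 500 cells per well. Buffer or medium: F12 medium, 10% FBS. Compound dosing: one dose, 10 µM in 0.5% DMSO. Incubation: 6 h compound exposure at 37 °C after overnight seeding. Technique: Steady-Glo luciferase luminescence. Benchmarks: tunicamycin and DMSO controls.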
Lipid droplet = modulators of hepatic lipid droplet formation | AML12 mouse hepatocytes, oleate lipid droplets, BODIPY imaging | inhibition, % at 6.5 µM | 240,000 compounds, 0.4% hits | AID 1656;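 active = lipid droplet intensity inhibited by at least 50%, with more than 500 cells counted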
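Test system: AML12 mouse liver cells; schedule: overnight exposure; technique: high-content imaging of BODIPY-stained droplets and DAPI nuclei; read-out: % inhibition of corrected integrated BODIPY droplet signal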
CHOP inhibitor = blocks CHOP induction under ER stress; 220,000 compounds, 3.8% hits; AID 2732; inhibition, % at 10 µM; CHO-K1 CHOP-promoter luciferase, tunicamycin-induced, 15-18 h;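 active = compounds that reduced the stress-induced luciferase reporter signal by more than about 70% of percent inhibition, limit read from the data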
ANO1 block = blocks the mouse calcium-activated chloride channel TMEM16A; Q8BHY3; normalized B-score (activity score, 25-100; higher = stronger inhibition) at 10 µM; AID 588511; HEK293 TMEM16A/YFP iodide influx fluorescence, ionomycin; 310,000 compounds, 1.2% hits;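 active = ratio plate-corrected score three or more library SD toward inhibition, starting fluorescence score within five deviations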;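 note: score derived from kinetic fluorescence span divided by baseline fluorescence per well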
Numbers stand for hits; – = inactive; · = no result given. The list is not random: actives were taken first. Their share in the collection is about 4.2%.

SMILES | UPR XBP1 act | TMEM16A act | CHOP UPR activ | Lipid droplet | CHOP inhibitor | ANO1 block
Cc1ccc(S(=O)(=O)c2c(C)nn(C(C)(C)C)c2OC(=O)CC(C)C)cc1 | – | – | – | – | 80.4 | –
CCOC(=O)C1=C(C)OC(N)=C(C#N)C1c1ccccc1 (stereo not given) | – | – | – | – | – | –
C=CC[C@@H](CC(=O)N[C@H](CO)Cc1ccccc1)C(=O)NC[C@H](OC(=O)[C@@H](CC=C)Cc1ccc(F)cc1)c1ccccc1 | – | – | – | · | · | ·
O=C(O)c1cccc(NC(=S)N/N=C/c2ccccc2OCc2ccc(Br)cc2)c1 | – | – | – | – | – | 25
Cn1c(Sc2ccc(Cl)cc2)c(C=O)c2ccccc21 | – | – | – | – | – | –
O=[N+]([O-])c1ccccc1S(=O)(=O)N1CCCc2ccccc21 | – | – | – | – | · | –
COc1ccc(N2CCN(C(=O)CN(c3ccc(OC)cc3)S(=O)(=O)c3ccccc3)CC2)cc1 | – | – | – | – | · | –
CC(C(=O)NC(N)=O)N1C(=O)NC(c2ccccc2)(c2ccccc2)C1=O (stereo not given) | – | – | – | – | · | –
O=C(CSc1nc2ccccc2o1)NCc1ccc2c(c1)OCO2 | – | – | – | – | 79.3 | –
Cc1cc(=O)oc2c3c(cc(OCC(=O)NCC4CCC(C(=O)O)CC4)c12)OC(C)(C)CC3 (stereo not given) | – | – | – | – | · | –
Cc1cc2c(N=NC(=O)C3CC3c3ccccc3)c(O)[nH]c2cc1Br (stereo not given) | – | – | – | – | 71 | –
COc1cc(OC)cc(C(=O)NCCS(=O)(=O)N2CCN(Cc3ccccc3)CC2)c1 | – | – | – | · | · | –
CCOC(=O)c1ccc(-n2c(C)nc3c(cnn3-c3ccc(Cl)cc3)c2=O)cc1 | – | – | – | – | 76 | –
CCOC(=O)c1ccc(NC(=O)C(=O)NCc2ccc(/C=C(/C#N)C(=O)NCCOC)o2)cc1 | – | – | – | – | 72 | –
CC(Nc1ccc(Br)cc1)C(=O)N/N=C/c1ccccc1OCc1ccccc1 (stereo not given) | – | – | – | – | 91.6 | –
CCOC(=O)c1nnc(-c2cccs2)nc1Oc1ccc(Cl)cc1 | – | – | – | – | – | –
CC(C)(C#CCN1CCCCC1)OCCOC(c1ccccc1)c1ccccc1 | – | – | – | – | 76.9 | –
O=C(OCc1nnc(-c2ccccc2)o1)c1cc(S(=O)(=O)N2CCOCC2)ccc1F | – | – | – | · | · | –
CCCN1CCN(CCCNC(=O)c2ccc3nc(N4CCCCC4)sc3c2)CC1 | – | – | – | – | · | –
CCOC(=O)C1=C(c2ccccc2)OC(N)=C(C#N)C1c1ccc(Br)s1 (stereo not given) | – | – | – | – | 82 | –
CCc1ccc(-c2cc(C)no2)cc1S(=O)(=O)N1CCC(C)CC1 | – | – | – | – | · | 25
COc1ccc(CN2CCC(=O)N([C@H](CO)c3ccccc3)CC2)cc1 | – | -11 | – | · | · | –
CCCOc1ccc(/C=C/c2c([N+](=O)[O-])c(=O)n(C)c(=O)n2C)cc1 | – | – | – | – | · | –
CSc1ncc(Cl)c(C(=O)NCc2cccnc2)n1 | – | – | – | – | · | –
CN(C)CCCNS(=O)(=O)c1ccc(N2CCC(c3ccc(Cl)cc3)=N2)cc1 | 74.9 | · | – | – | · | –
SMILES | UPR XBP1 act | TMEM16A act | CHOP UPR activ | Lipid droplet | CHOP inhibitor | ANO1 block
CCc1c(C(=O)Nc2ccc(OC)c(Cl)c2)[nH]c(C)c1C(C)=O | – | – | – | · | 86 | –
O=C(c1ccc(C(F)(F)F)n(Cc2ccc(Cl)cc2)c1=O)N1CCOCC1 | – | – | – | – | · | –
COc1cccc(C(=O)Nc2ccc(C(=O)O)cc2)c1 | – | – | – | · | – | –
C=CCc1cc(C=O)cc(OCC)c1OCc1ccc(Cl)cc1 | – | – | – | – | 70.6 | –
Cc1cccc(/C=N/NC(=O)c2ccc(NC(=O)c3cccc(Cl)c3)cc2)n1 | – | – | – | – | · | –
O=C(Nc1ccc(Cl)cc1)Nc1nnc(CSCc2ccccc2Cl)s1 | – | – | – | – | – | –
Cc1noc(C)c1CSc1nc2sc3c(c2c(=O)n1C)CCCC3 | – | – | – | · | 76 | –
O=C(N/N=C/c1ccc(OC(F)F)cc1OC(F)F)NC1CCCCC1 | – | – | – | – | 91 | –
CCC1CO/C(=C(\C(Cl)=C(Cl)Cl)[N+](=O)[O-])N1 (stereo not given) | – | – | – | – | 79 | –
COc1cc(NC(=O)c2ccc3c(c2)OCCO3)ccc1NC(=O)c1ccccc1Cl | – | – | – | – | · | –
Cc1ccc(-c2csc(N3CCC(C(N)=O)(N4CCCCC4)CC3)n2)cc1 | – | – | – | · | 82 | –
Cc1ccc(C(C)C)c(OCc2ccc(C(=O)N/N=C/c3cccc(O)c3O)cc2)c1 | · | – | · | – | 106.6 | –
CC1CCCC(NC(=O)CSc2ccc(F)cc2)C1C (stereo not given) | – | – | – | – | – | –
Cc1oc2c(c1C(=O)c1ccc(Cl)cc1)C(=O)C(=O)c1ccccc1-2 | · | – | · | · | – | ·
CCOC(=O)c1sc2ccccc2c1OC(=O)c1ccccc1 | – | – | – | – | 81 | –
CCNC(=O)CSc1nnc(-c2cccc(S(=O)(=O)N3CCOCC3)c2)o1 | – | – | – | · | · | ·
Cn1c(Sc2ccccc2Cl)c(C=O)c2ccccc21 | – | – | – | · | – | 100
Cc1ccc(S(=O)(=O)Nc2ccc(NC(=O)CN3CCCCC3)c(Cl)c2)cc1 | – | – | – | – | 95 | –
N#CC1=C(N)NC(SCC(=O)Nc2ccc(Br)cc2)=C(C#N)C12CCCCC2 | – | – | – | – | 73 | 100
NC(=O)CC(NC(=O)Cc1ccc(Br)cc1)c1ccc(N2CCC(Br)CC2)c([N+](=O)[O-])c1 (stereo not given) | – | – | – | – | 87 | –
O=S(=O)(Nc1ccccc1O)c1ccc(Cl)nc1 | – | – | – | – | – | –
CCCCCCC1CC(CCC(=O)Nc2ccc([N+](=O)[O-])cc2)C(=O)O1 (stereo not given) | – | – | – | – | 84 | –
COc1ccc(/C=N/NC(=O)CSc2nnc(CCCc3ccc(OC)c(C)c3)o2)cc1 | – | – | – | – | 70 | 100
Cc1nc(-c2ccc(S(=O)(=O)Nc3cccc(S(N)(=O)=O)c3)s2)cs1 | – | – | – | – | – | –
Cc1cc(-n2c(C)cc(C(=O)CN3C(=O)C(=O)N(C)C3=O)c2C)no1 | – | – | – | · | · | ·
CSc1nc2c(c(-c3ccc(O)cc3)c1C#N)CCC2 | – | – | – | – | 86 | –
O=C(COC(=O)CSc1ccc(F)cc1)NC1CCCCCC1 | – | – | – | · | · | ·
